Entries after “also recorded” stand apart in the source; their conditions may differ.
Experiment: MAD phase pharmacokinetics
Type: in vivo, human
Settings: for PTR, GeoMean / PTR, Median: peak-to-trough ratio; for R max, GeoMean / R max, Median: accumulation ratio from C max; for R through, GeoMean / R through, Median: accumulation ratio from C trough; for t 1/2_eff, Median / t 1/2_eff, GeoMean: effective half-life based on accumulation; for AUC / Cmax / concentration at 11 day / concentration at 12 day / concentration at 13 day / concentration at 14 day / Tmax: human, plasma, oral; for AUC: AUC τ; for Cmax: C max; for concentration at 11 day / concentration at 12 day / concentration at 13 day / concentration at 14 day: C trough; for Tmax: T max
In short: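 MAD phase, 2–15 mg q.d. oral for 14 days. Plasma was sampled predose daily and 15 min–48 h on days 1 and 14. Urine was pooled over 24 h on days 1 and 14. One CSF sample was taken 3 h postdose on day 7 (10 mg cohort). All matrices were assayed by validated LC-MS/MS. Derived: Cmax, Tmax, t1/2, AUCτ, Ctrough, peak-to-trough ratio, accumulation ratios, and CSF/plasma ratio corrected for protein binding. Results reported as geometric means (95% CI) and medians.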

[1] = 2 mg, GeoMean, MAD 2 mg q.d., day 14
[2] = 2 mg, Median, MAD 2 mg q.d., day 1
[3] = 2 mg, Median, MAD 2 mg q.d., day 14
[4] = 5 mg, GeoMean, MAD 5 mg q.d., day 1
[5] = 5 mg, GeoMean, MAD 5 mg q.d., day 14
[6] = 5 mg, Median, MAD 5 mg q.d., day 1

Structure (SMILES): Fc1ccccc1Cc1nc(-c2nc(C(F)(F)F)n[nH]2)cn2ccnc12 [zagociguat, 8‐(2‐fluorobenzyl)‐6‐(3‐(trifluoromethyl)‐1H‐1,2,4‐triazol‐5‐yl)imidazo[1,2‐a]pyrazine]
- CNS penetration (CSF sampling during the MAD phase): confirmed by cerebrospinal fluid sampling; also recorded: confirmed by CSF sampling
- Dose level from which detectable in urine (MAD): 2 mg
- C trough, GeoMean (MAD 2 mg q.d., day 1): 161.13 ng/mL
- C trough, Median (MAD 2 mg q.d., day 1): 157.0 ng/mL
- PTR, GeoMean (MAD 2 mg q.d., day 1): 1.62
- PTR, Median (MAD 2 mg q.d., day 1): 1.64
- PTR, GeoMean (MAD 2 mg q.d., day 14): 1.41
- PTR, Median (MAD 2 mg q.d., day 14): 1.40
- R max, GeoMean (MAD 2 mg q.d.): 3.38
- R max, Median (MAD 2 mg q.d.): 3.32
- R through, GeoMean (MAD 2 mg q.d.): 3.87
- R through, Median (MAD 2 mg q.d.): 4.06
- t 1/2_eff, Median (MAD 2 mg q.d.): 54.46 h
- PTR, GeoMean (MAD 5 mg q.d., day 1): 1.55
- PTR, Median (MAD 5 mg q.d., day 1): 1.50
- PTR, GeoMean (MAD 5 mg q.d., day 14): 1.35
- PTR, Median (MAD 5 mg q.d., day 14): 1.34
- R max, GeoMean (MAD 5 mg q.d.): 3.45
- R max, Median (MAD 5 mg q.d.): 3.56
- R through, GeoMean (MAD 5 mg q.d.): 3.98
- R through, Median (MAD 5 mg q.d.): 3.79
- t 1/2_eff, GeoMean (MAD 5 mg q.d.): 54.60 h
- t 1/2_eff, Median (MAD 5 mg q.d.): 56.63 h
- PTR, Median (MAD 10 mg q.d., day 1): 1.36
- PTR, GeoMean (MAD 10 mg q.d., day 14): 1.37
- PTR, Median (MAD 10 mg q.d., day 14): 1.37
- R max, GeoMean (MAD 10 mg q.d.): 3.60
- R max, Median (MAD 10 mg q.d.): 3.68
- R through, GeoMean (MAD 10 mg q.d.): 3.79
- R through, Median (MAD 10 mg q.d.): 3.56
- t 1/2_eff, GeoMean (MAD 10 mg q.d.): 54.29 h
- t 1/2_eff, Median (MAD 10 mg q.d.): 54.53 h
- C trough, GeoMean (MAD 15 mg q.d., day 1): 1173.20 ng/mL
- C trough, Median (MAD 15 mg q.d., day 1): 1165 ng/mL
- PTR, GeoMean (MAD 15 mg q.d., day 1): 1.38
- PTR, Median (MAD 15 mg q.d., day 1): 1.37
- C trough, GeoMean (MAD 15 mg q.d., day 11): 4149.25 ng/mL
- C trough, Median (MAD 15 mg q.d., day 11): 4140 ng/mL
- C trough, GeoMean (MAD 15 mg q.d., day 12): 4246.79 ng/mL
- C trough, Median (MAD 15 mg q.d., day 12): 4140 ng/mL
- C trough, GeoMean (MAD 15 mg q.d., day 13): 4157.21 ng/mL
- C trough, Median (MAD 15 mg q.d., day 13): 4160 ng/mL
- C trough, GeoMean (MAD 15 mg q.d., day 14): 4377.90 ng/mL
- C trough, Median (MAD 15 mg q.d., day 14): 4275 ng/mL
- PTR, GeoMean (MAD 15 mg q.d., day 14): 1.35
- PTR, Median (MAD 15 mg q.d., day 14): 1.33
- R max, GeoMean (MAD 15 mg q.d.): 3.61
- R max, Median (MAD 15 mg q.d.): 3.54
- R through, GeoMean (MAD 15 mg q.d.): 3.73
- R through, Median (MAD 15 mg q.d.): 3.81
- t 1/2_eff, GeoMean (MAD 15 mg q.d.): 52.80 h
- t 1/2_eff, Median (MAD 15 mg q.d.): 51.81 h
- Dose linearity analysis using AUC τ and C max (MAD day 1 and day 14 (Table S6)): indicated dose proportionality
- Day on which steady-state was attained (MAD, all doses administered, Helmert contrasts of trough concentrations): 11 days
- AUC (both, 2 mg, GeoMean, MAD 2 mg q.d., day 1): 4500 ng·h/mL
- AUC (both, 2 mg, GeoMean, MAD 2 mg q.d., day 14): 16900 ng·h/mL
- AUC (both, 2 mg, Median, MAD 2 mg q.d., day 1): 4520 ng·h/mL
- AUC (both, 2 mg, Median, MAD 2 mg q.d., day 14): 17000 ng·h/mL
- Cmax (2 mg, GeoMean, MAD 2 mg q.d., day 1): 260 ng/mL
- Cmax [1]: 880 ng/mL
- Cmax [2]: 268 ng/mL
- Cmax [3]: 888 ng/mL
- concentration at 11 day (2 mg, GeoMean, MAD 2 mg q.d., day 11): 587 ng/mL
- concentration at 12 day (2 mg, GeoMean, MAD 2 mg q.d., day 12): 593 ng/mL
- concentration at 13 day (2 mg, GeoMean, MAD 2 mg q.d., day 13): 616 ng/mL
- concentration at 14 day [1]: 624 ng/mL
- concentration at 11 day (2 mg, Median, MAD 2 mg q.d., day 11): 579 ng/mL
- concentration at 12 day (2 mg, Median, MAD 2 mg q.d., day 12): 584 ng/mL
- concentration at 13 day (2 mg, Median, MAD 2 mg q.d., day 13): 610 ng/mL
- concentration at 14 day [3]: 632 ng/mL
- Tmax [2]: 1 h
- Tmax [3]: 1 h
- AUC [4]: 11000 ng·h/mL
- AUC [5]: 42100 ng·h/mL
- AUC [6]: 11500 ng·h/mL
- AUC (5 mg, Median, MAD 5 mg q.d., day 14): 43900 ng·h/mL
- Cmax [4]: 602 ng/mL
- Cmax [5]: 2080 ng/mL
- Cmax [6]: 597 ng/mL
